IC50 data for 18 compounds are collected here from ChEMBL document CHEMBL3600341, “Discovery of a series of novel compounds with moderate anti-hepatitis C virus NS3 protease activity in vitro” (Bioorg Med Chem, 2015).

Molecules are shown by their SMILES.

A short description of this experiment: Inhibition of HCV NS3/4A protease using RET S1 as substrate preincubated for 10 mins followed by substrate addition measured for 30 mins by FRET analysis. Also noted: species or system Hepacivirus hominis. The method in brief: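 NS3/4A protease activity followed by intramolecular FRET with quenched-fluorogenic substrate Ac-DED(EDANS)EEAbuY[COO]ASK(DABCYL). Buffer 30 mM HEPES pH 7.5, 40% glycerol, 10 mM DTT, 2% DMSO. Ten-dose 4-fold serial dilution of compound in DMSO; 10 min preincubation, substrate added to start. Kinetic read 30 min, ex 335 nm/em 495 nm. IC50 from percent inhibition versus inhibitor concentration.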
Broadly, the IC50 is the midpoint of a concentration-inhibition curve. Low values mean higher potency, high ones lower potency. `COc1ccc(C(=O)N[C@H]2C[C@@H](C(=O)N[C@@H](CC(C)C)C(=O)NS(=O)(=O)C3CC3)N(C(=O)[C@@H](NC(=O)OC(C)(C)C)C(C)(C)C)C2)cc1` gave an IC50 of over 100 µM.

With `Cc1cccc(Nc2ccccc2C(=O)N[C@H]2C[C@@H](C(=O)N[C@@H](CC(C)C)C(=O)NS(=O)(=O)C3CC3)N(C(=O)[C@@H](NC(=O)OC(C)(C)C)C(C)(C)C)C2)c1C`, the IC50 is 2.1 µM.

Turning to `CC(C)(C)OC(=O)N[C@@H](Cc1ccccc1)C(=O)N1C[C@@H](n2cc(-c3ccccc3)nn2)C[C@H]1C(=O)N[C@H](Cc1ccccc1)C(=O)NS(=O)(=O)C1CC1`, the 50% inhibitory concentration (IC50) turned out to be 7.1 µM.

`Cc1ccc(S(=O)(=O)NC(=O)[C@H](CC(C)C)NC(=O)[C@@H]2C[C@H](n3cc(-c4ccccc4)nn3)CN2C(=O)[C@@H](NC(=O)c2ccccc2)C2CCCCC2)cc1` yielded an IC50 of 2.5 µM.

`CCC[C@H](NC(=O)[C@@H]1[C@H]2CCC[C@H]2CN1C(=O)[C@@H](NC(=O)[C@@H](NC(=O)c1cnccn1)C1CCCCC1)C(C)(C)C)C(=O)C(=O)NC1CC1` [TELAPREVIR] had an IC50 of 0.45 µM.

As for `CC(C)C[C@H](NC(=O)[C@@H]1C[C@H](NC(=O)c2ccc3ccccc3c2)CN1C(=O)[C@@H](NC(=O)OC(C)(C)C)C(C)(C)C)C(=O)NS(=O)(=O)C1CC1`, the IC50 is over 100 µM.

`CC(C)C[C@H](NC(=O)OC(C)(C)C)C(=O)N1C[C@@H](n2cc(-c3ccccc3)nn2)C[C@H]1C(=O)N[C@H](Cc1ccccc1)C(=O)NS(=O)(=O)C1CC1` displayed an IC50 of over 100 µM.

The compound `O=C(N[C@H](C(=O)N1C[C@@H](n2cc(-c3ccccc3)nn2)C[C@H]1C(=O)N[C@H](Cc1ccccc1)C(=O)NS(=O)(=O)C1CC1)C1CCCCC1)OCc1ccccc1` returned an IC50 of 4.5 µM.

For the compound `O=C(N[C@H](C(=O)N1C[C@@H](n2cc(-c3ccccc3)nn2)C[C@H]1C(=O)N[C@H](Cc1ccccc1)C(=O)NS(=O)(=O)C1CC1)C1CCCCC1)c1ccccc1`, the IC50 is 7.4 µM.

With `Cc1ccc(S(=O)(=O)NC(=O)[C@H](CC(C)C)NC(=O)[C@@H]2C[C@H](n3cc(-c4ccccc4)nn3)CN2C(=O)[C@H](Cc2c[nH]c3ccccc23)NC(=O)OC(C)(C)C)cc1`, half-maximal inhibition (IC50) was put at 5.6 µM.

Regarding `Cc1ccc(S(=O)(=O)NC(=O)[C@H](CC(C)C)NC(=O)[C@@H]2C[C@H](n3cc(-c4ccccc4)nn3)CN2C(=O)[C@@H](NC(=O)c2ccco2)C(C)(C)C)cc1`, half-maximal inhibition (IC50) required 34 µM.

The compound `CC(C)C(=O)N[C@H](C(=O)N1C[C@@H](n2cc(-c3ccccc3)nn2)C[C@H]1C(=O)N[C@H](Cc1ccccc1)C(=O)NS(=O)(=O)C1CC1)C1CCCCC1` returned a concentration for half-maximal inhibition (IC50) of over 100 µM.

In turn, `CC(C)(C)OC(=O)N[C@H](C(=O)N1C[C@@H](n2cc(-c3ccccc3)nn2)C[C@H]1C(=O)N[C@H](Cc1ccccc1)C(=O)NS(=O)(=O)C1CC1)C1CCCCC1` returned a half-inhibitory concentration (IC50) of 72 µM.

Compound `Cc1ccc(S(=O)(=O)NC(=O)[C@H](CC(C)C)NC(=O)[C@@H]2C[C@H](n3cc(-c4ccccc4)nn3)CN2C(=O)[C@H](Cc2ccccc2)NC(=O)C(C)C)cc1` displayed an IC50 of over 100 µM.

On to `Cc1ccc(S(=O)(=O)NC(=O)[C@H](CC(C)C)NC(=O)[C@@H]2C[C@H](n3cc(-c4ccccc4)nn3)CN2C(=O)[C@@H](NC(=O)OC(C)(C)C)C(C)(C)C)cc1`, for which the IC50 is over 100 µM.

`Cc1ccc(S(=O)(=O)NC(=O)[C@H](CC(C)C)NC(=O)[C@@H]2C[C@H](n3cc(-c4ccccc4)nn3)CN2C(=O)[C@H](Cc2ccccc2)NC(=O)OC(C)(C)C)cc1`: the concentration for half-maximal inhibition (IC50) was 5.9 µM.

As for `CC(C)(C)OC(=O)N[C@H](C(=O)N1C[C@@H](n2cc(-c3ccccc3)nn2)C[C@H]1C(=O)N[C@H](Cc1ccccc1)C(=O)NS(=O)(=O)C1CC1)C(C)(C)C`, the IC50 is over 100 µM.

As for `Cc1ccc(S(=O)(=O)NC(=O)[C@H](CC(C)C)NC(=O)[C@@H]2C[C@H](n3cc(-c4ccccc4)nn3)CN2C(=O)[C@@H](NC(=O)c2cccs2)C2CCCCC2)cc1`, inhibition was half-maximal at 1.9 µM (IC50).
